Results on two molecules are retold here after ChEMBL document CHEMBL4196009, “Novel vitexin-inspired scaffold against leukemia” (Eur J Med Chem, 2018).

pEC50: −log10 of the molar value. Calls of active or inactive are those of the source. The rule behind the calls is not given here.

The subject of data set [1] is KOPN-8. Briefly: Antiproliferative activity against human KOPN8 cells after 72 hrs by CelTiter-Glo assay. It counts as functional, cell-based. The settings on record: KOPN-8, 72 h.
Data set [2] concerns SUP-B15. Briefly: Antiproliferative activity against human SUP-B15 cells after 72 hrs by CelTiter-Glo assay. It counts as functional, cell-based. The note with it: SUP-B15, 72 h.
A further data set concerns HepG2. Briefly: Antiproliferative activity against human HepG2 cells after 72 hrs by CelTiter-Glo assay. It counts as functional, cell-based. The settings on record: HepG2, 72 h.
The next data set deals with SEM cells. Briefly: Antiproliferative activity against human SEM cells after 72 hrs by CelTiter-Glo assay. The data set is classed as functional, cell-based.
For data set [3], the species on record is Homo sapiens. Briefly: Inhibition of RNA polymerase 2 C-terminal domain phosphorylation at Ser2 residue in human KOPN8 cells at 100 uM pre-treated with NAC for 1 hr and measured after 3 hrs by Western blot analysis relative to control. It counts as cell-based. In a few lines:
(§1)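 KOPN-8 cells were exposed to compound for 3 h and 24 h, with or without N-acetylcysteine added to a parallel set as antioxidant. Lysates were analysed by Western blot for cleaved PARP, Mcl-1, Ser-2-phosphorylated RNAPII CTD, cMyc, total Rb and pRb. Signals were compared against controls for dose-dependent change.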

A further data set relates to UoC-B1. Briefly: Antiproliferative activity against human UOCB1 cells after 72 hrs by CelTiter-Glo assay. It counts as functional, cell-based. The note with it: UoC-B1, 72 h.
Data set [4] deals with KOPN-8. Briefly: Induction of apoptosis in human KOPN8 cells assessed as effect on Mcl-1 level at 10 uM pre-treated with NAC for 1 hr and measured after 3 hrs by Western blot analysis relative to control. It counts as functional.
The next data set concerns BJ. Briefly: Antiproliferative activity against human BJ cells after 72 hrs by CelTiter-Glo assay. It counts as cell-based.
For data set [5], the species on record is Homo sapiens. Briefly: Inhibition of RNA polymerase 2 C-terminal domain phosphorylation at Ser2 residue in human KOPN8 cells at 30 uM pre-treated with NAC for 1 hr and measured after 24 hrs by Western blot analysis relative to control. It counts as cell-based. In a few lines: as §1
In data set [6] the test system is KOPN-8. Briefly: Effect on c-Myc expression in human KOPN8 cells at 10 uM pre-treated with NAC for 1 hr and measured after 24 hrs by Western blot analysis relative to control. The data set is classed as functional.
In data set [7] the test system is KOPN-8. Briefly: Induction of apoptosis in human KOPN8 cells assessed as effect on Mcl-1 level at 100 uM pre-treated with NAC for 1 hr and measured after 3 hrs by Western blot analysis relative to control. The data set is classed as functional. In a few lines: as §1
The species entered for data set [8] is Homo sapiens. Briefly: Inhibition of RNA polymerase 2 C-terminal domain phosphorylation at Ser2 residue in human KOPN8 cells at 10 uM pre-treated with NAC for 1 hr and measured after 24 hrs by Western blot analysis relative to control. The data set is classed as cell-based. Put shortly:
as §1

Data set [9] relates to KOPN-8. Briefly: Effect on c-Myc expression in human KOPN8 cells at 10 uM after 3 hrs by Western blot analysis relative to control. It counts as functional. Put shortly: (§2)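 KOPN-8 cells were treated at 10–100 µM final, with or without N-acetylcysteine co-addition, for 3 h and 24 h. Lysates were analysed by Western blot for PARP cleavage, Mcl-1, phospho-Ser2 RNAPII CTD, c-Myc, total Rb and pRb. Levels are relative to the vehicle control.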

For data set [10], the system named is MDA-MB-231. Briefly: Cell cycle arrest in human MDA-MB-231 cells assessed as accumulation at G2/M phase at 20 uM after 24 hrs by propidium iodide staining-based flow cytometry (reference value: 9.38%). It counts as functional.
In data set [11] the test system is KOPN-8. Briefly: Effect on c-Myc expression in human KOPN8 cells at 100 uM pre-treated with NAC for 1 hr and measured after 3 hrs by Western blot analysis relative to control. The data set is classed as functional.
The test system of data set [12] is MDA-MB-231. Briefly: Cell cycle arrest in human MDA-MB-231 cells assessed as accumulation at S phase at 20 uM after 24 hrs by propidium iodide staining-based flow cytometry (reference value: 20.15%). The data set is classed as functional.
For data set [13], the system named is KOPN-8. Briefly: Induction of apoptosis in human KOPN8 cells assessed as effect on Mcl-1 level at 30 uM after 24 hrs by Western blot analysis relative to control. It counts as functional. In a few lines:
as §1

The test system of data set [14] is MDA-MB-231. Briefly: Cell cycle arrest in human MDA-MB-231 cells assessed as accumulation at G0/G1 phase at 20 uM after 24 hrs by propidium iodide staining-based flow cytometry (reference value: 70.47%). It counts as functional.
For data set [15], the system named is KOPN-8. Briefly: Downregulation of total Rb expression in human KOPN8 cells after 24 hrs by Western blot analysis. The note with it: kopn-8, 24 h. It counts as cell-based. Put shortly: as §2
The subject of data set [16] is KOPN-8. Briefly: Induction of apoptosis in human KOPN8 cells assessed as effect on Mcl-1 level at 30 uM after 3 hrs by Western blot analysis relative to control. It counts as functional. Put shortly: as §1
For data set [17], the system named is KOPN-8. Briefly: Effect on c-Myc expression in human KOPN8 cells at 30 uM after 24 hrs by Western blot analysis relative to control. It counts as functional. In a few lines:
as §2

For data set [18], the species on record is Homo sapiens. Briefly: Inhibition of RNA polymerase 2 C-terminal domain phosphorylation at Ser2 residue in human KOPN8 cells at 100 uM after 24 hrs by Western blot analysis relative to control. It counts as cell-based. In a few lines: as §1
For a further data set, the system named is MCF7. Briefly: Induction of oxidative stress in human MCF7 cells transfected with mRuby-Mito-7 with fugene assessed as increase in intracellular total ROS levels at 50 uM measured after 1 hr by fluorimetric analysis. It counts as functional, cell-based. Put shortly: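 MCF-7 cells carried an mRuby-Cox8A mitochondrial label. They were exposed to 50 of compound, alone or together with 50 of N-acetylcysteine, for 1 h. Cells were then stained with CellROX green (ex/em 485/520 nm) plus Hoechst 33342 nuclear stain. Total and mitochondrial ROS fluorescence was imaged in live cells and quantified relative to control.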

Data set [19] deals with KOPN-8. Briefly: Induction of apoptosis in human KOPN8 cells assessed as necrotic cells at 10 uM after 24 hrs by Annexin V-FITC/propidium iodide staining-based flow cytometry (reference value: 0.2%). The data set is classed as functional. Put shortly: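 KOPN-8 cells were treated for 24 h, with a DMSO vehicle control and a staurosporine positive control. Cells were stained with FITC-Annexin V and propidium iodide and analysed by flow cytometry. Quadrant gating separated viable, early apoptotic, late apoptotic (Q2) and necrotic populations.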

The test system of data set [20] is KOPN-8. Briefly: Effect on c-Myc expression in human KOPN8 cells at 10 uM after 24 hrs by Western blot analysis relative to control. It counts as functional. In a few lines:
as §2

The subject of data set [21] is SUP-B15. Briefly: Induction of apoptosis in human SUP-B15 cells assessed as early apoptotic cells at 5 uM after 24 hrs by Annexin V-FITC/propidium iodide staining-based flow cytometry (reference value: 0.1%). It counts as functional.
Data set [22] relates to MDA-MB-231. Briefly: Cell cycle arrest in human MDA-MB-231 cells assessed as accumulation at S phase at 5 uM after 24 hrs by propidium iodide staining-based flow cytometry (reference value: 20.15%). The data set is classed as functional.

For `COc1ccc(-c2c(I)c(=O)c3c(OC)cc(OC)cc3n2S(=O)(=O)c2ccc(OC)cc2)cc1`, the pEC50 in the data set with KOPN-8 [1] was 5.07; with SUP-B15 [2] it was 4.91; in the data set with HepG2, under 4.76; in the data set on SEM cells it was 5.26; with UoC-B1, 5.59; in the data set with BJ, under 4.46. For the same molecule, the fold change (FC) in the data set listed under Homo sapiens [3] was 1.6; in the data set on KOPN-8 [4], 0.8; in the data set filed under Homo sapiens [5], 0.7; with KOPN-8 [6], 1.3; in the data set on KOPN-8 [7], 0.5; in the data set filed under Homo sapiens [8], 1.5. The “fold change (FC)” value with KOPN-8 [9] came to 0.9; in the data set on KOPN-8 [11], 0.5; in the data set with KOPN-8 [13], 0.7; in the data set on KOPN-8 [16] it was 0.6; in the data set with KOPN-8 [17], 0.9; in the data set listed under Homo sapiens [18], 0.2. In addition, the “fold change (FC)” value in the data set with KOPN-8 [20] is listed as 1.3. Also, the Activity in the data set with MDA-MB-231 [10] is listed as 15.97%; in the data set on MDA-MB-231 [12] it was 17.81%; in the data set with MDA-MB-231 [14], 66.22%; in the data set with KOPN-8 [15], “Dose-dependent effect”; in the data set with KOPN-8 [19], 0.3%. In the data set on MCF7, the outcome was Active.
As to `CN(C)C(=O)c1cc2cnc(Nc3ccc(N4CCNCC4)cn3)nc2n1C1CCCC1` [RIBOCICLIB], the pEC50 in the data set on KOPN-8 [1] was 6.30; in the data set with SUP-B15 [2], under 4.18; in the data set on HepG2, 6.54; in the data set on SEM cells, 6.34; with UoC-B1, under 4.18; with BJ, under 4.18. For the same molecule, the results for the Activity with SUP-B15 [21] and in the data set with MDA-MB-231 [22] were 0.3% and 4.64%, respectively.
